Measurements as given in ChEMBL document CHEMBL1152965, “Synthesis and in vitro antiplasmodial evaluation of 4-anilino-2-trichloromethylquinazolines” (Bioorg Med Chem, 2009).

Experiments:
[1] = tested on: Salmonella enterica subsp. enterica; test: Mutagenic activity in Salmonella Typhimurium TA97a assessed as number of spontaneous and drug-induced revertants after 48 hrs in presence of 4% S9 mixture by Ames test; assay type: toxicity, organism-based; settings: salmonella enterica subsp. enterica serovar typhimurium
Outline: (§1)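 Liquid-incubation Ames variant. Tester strains grown overnight in nutrient broth. 5×10^-3 M DMSO solution of compound added to 0.1 mL culture, with or without 4% S9 mix, 1 h at 37 °C with shaking. Top agar added and mixture plated on Vogel-Bonner agar. After 48 h at 37 °C in the dark, revertants per plate counted with a laser colony counter.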

[2] = tested on: Salmonella enterica subsp. enterica; test: Mutagenic activity in Salmonella Typhimurium TA102 assessed as number of spontaneous and drug-induced revertants after 48 hrs in absence of 4% S9 mixture by Ames test; assay type: toxicity, organism-based; settings: salmonella enterica subsp. enterica serovar typhimurium; outline: as §1
[3] = tested on: Salmonella enterica subsp. enterica; test: Mutagenic activity in Salmonella Typhimurium TA102 assessed as number of spontaneous and drug-induced revertants after 48 hrs in presence of 4% S9 mixture by Ames test; assay type: toxicity, organism-based; settings: salmonella enterica subsp. enterica serovar typhimurium; outline: as §1
Toxoplasma gondii = test: Antitoxoplasmic activity against Toxoplasma gondii tachyzoites infected in HFF assessed as beta-galactosidase activity after 96 hrs by colorimetric microtiter assay; assay type: functional, organism-based
Outline: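 Tachyzoites of the PRU-β-Gal strain. 10⁴ HFF cells per well grown to confluence in phenol-red-free RPMI with 10% FCS. Monolayers infected with 2.10³ parasites per well for 3 h, then compounds in DMSO (final <0.5%) added in triplicate. Incubated 96 h at 37 °C, 6% CO₂. CPRG added at 500 µM final for a further 24 h. Read at 570/630 nm, blanked on uninfected wells. IC50 from three independent experiments.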

[4] = tested on: Salmonella enterica subsp. enterica; test: Mutagenic activity in Salmonella Typhimurium TA98 assessed as number of spontaneous and drug-induced revertants after 48 hrs in presence of 4% S9 mixture by Ames test; assay type: toxicity, organism-based; settings: salmonella enterica subsp. enterica serovar typhimurium; outline: as §1
[5] = tested on: Salmonella enterica subsp. enterica; test: Mutagenic activity in Salmonella Typhimurium TA100 assessed as number of spontaneous and drug-induced revertants after 48 hrs in presence of 4% S9 mixture by Ames test; assay type: toxicity, organism-based; settings: salmonella enterica subsp. enterica serovar typhimurium; outline: as §1
Plasmodium falciparum = test: Antimalarial activity as reduced parasitaemia after 48 hrs against chloroquine, pyrimethamine and proguanil-resistant Plasmodium falciparum W2 infected in type A+ human erythrocytes by flow cytometry; assay type: functional, organism-based; settings: W2, 48 h
[6] = tested on: Salmonella enterica subsp. enterica; test: Mutagenic activity in Salmonella Typhimurium TA97a assessed as number of spontaneous and drug-induced revertants after 48 hrs in absence of 4% S9 mixture by Ames test; assay type: toxicity, organism-based; settings: salmonella enterica subsp. enterica serovar typhimurium; outline: as §1
K562 = test: Cytotoxicity against human K562 cells after 72 hrs by flow cytometry; assay type: cell-based; settings: K562, 72 h
Outline: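 Chemosensitive K562 subline, late log phase, in phenol-red-free RPMI with 10% serum. Compound range added in duplicate (DMSO <0.5%). After 72 h at 37 °C, 6% CO₂, cells stained with propidium iodide and live cells in a 100 µL sample counted by flow cytometry. IC50 from non-linear regression of dose-response curves, mean of three independent experiments.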

[7] = Selectivity index, ratio IC50 for human HepG2 cells to IC50 for chloroquine, pyrimethamine and proguanil-resistant Plasmodium falciparum W2; assay type: functional
Outline: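 SI = HepG2 IC50 / W2 IC50. MTT 2 h, formazan dissolved in DMSO, absorbance 570 nm (ref 630 nm). Viability as % of untreated control, IC50 from dose-response curve.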

HepG2 = test: Cytotoxicity against human HepG2 cells after 72 hrs by MTT assay; assay type: cell-based; settings: HepG2, 72 h
Outline: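 HepG2 cells plated in RPMI with 10% FBS and grown 24 h, then exposed to a range of compound concentrations for 72 h at 37 °C, 6% CO₂. MTT (5 mg/mL stock) added for 2 h, formazan dissolved in DMSO and read at 570 nm against 630 nm. Viability expressed as percent of untreated control. CC50 taken from the dose-response curve.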

[8] = Selectivity index, ratio of IC50 for human K562 cells to IC50 for chloroquine, pyrimethamine and proguanil-resistant Plasmodium falciparum W2; assay type: toxicity, cell-based; settings: K562 cells (cytotoxicity) versus Plasmodium falciparum W2, read-out: Ratio IC50
Outline: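 SI = K562 IC50 / W2 IC50. Live cells counted by flow cytometry after propidium iodide stain. IC50 by non-linear regression, mean of three independent experiments.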

[9] = tested on: Salmonella enterica subsp. enterica; test: Mutagenic activity in Salmonella Typhimurium TA98 assessed as number of spontaneous and drug-induced revertants after 48 hrs in absence of 4% S9 mixture by Ames test; assay type: toxicity, organism-based; settings: salmonella enterica subsp. enterica serovar typhimurium; outline: as §1
Leishmania donovani = test: Antileishmanial activity against Leishmania donovani HOM/IN/01/2001 promastigotes after 72 hrs by flow cytometry; assay type: functional, organism-based; settings: HOM/IN/01/2001, 72 h
Outline: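 GFP-transfected promastigotes, log phase, in M199 with 10% FCS and 500 µg/mL G418, seeded at 10⁵ parasites/mL. Compounds in DMSO (final <0.5% v/v) added in duplicate over a concentration range. Incubated 72 h at 27 °C.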

SMILES | Activity [1] | Activity [2] | Activity [3] | IC50 (Toxoplasma gondii) | Activity [4] | Activity [5] | IC50 (Plasmodium falciparum) | Activity [6] | IC50 (K562) | Ratio IC50 [7] | IC50 (HepG2) | selectivity ratio [8] | Activity [9] | IC50 (Leishmania donovani)
Clc1cccc(Nc2nc(C(Cl)(Cl)Cl)nc3ccccc23)c1 | Not Active | Not Active | Not Active | > 50 µM | Not Active | Not Active | 1.7 µM | Not Active | > 50 µM | >58.8 | > 100 µM | > 29.4 | Not Active | > 50 µM
ClC(Cl)(Cl)c1nc(Nc2cccc(Br)c2)c2ccccc2n1 | Not Active | Not Active | Not Active | > 50 µM | Not Active | Not Active | 2.2 µM | Not Active | > 50 µM | >45.5 | > 100 µM | > 22.7 | Not Active | > 50 µM
